Data set [1] deals with Plasmodium falciparum. The data set is described as follows: Antimalarial activity against Plasmodium falciparum K1. The class given is functional, organism-based. In outline: (§1)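 P. falciparum (Thai isolates; K1 uncloned, T9-96 cloned) kept in continuous culture in human erythrocytes, RPMI 1640 with 25 mM HEPES, 32 mM NaHCO3, 10% human serum, gassed 3% O2/4% CO2/93% N2. 48-h assay at 1% initial parasitaemia, 5% haematocrit; drugs from ethanol stocks (final <1% ethanol).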

The nature of data set [2]: pKa value of compound was evaluated. The class given is physicochemical.
The subject of data set [3] is Plasmodium falciparum. The data set is described as follows: Antimalarial activity against Plasmodium falciparum T9-96. The class given is functional, organism-based. An outline of the steps: as §1

By IC50 is commonly meant the concentration at which inhibition is half-maximal. A higher IC50 goes with a need for much substance. In general, pKa refers to the negative logarithm of the acid dissociation constant. As for `CCN(CC)Cc1cc(Nc2ccnc3cc(Cl)ccc23)ccc1O`, the half-inhibitory concentration (IC50) in data set [1] stood at 24 nM; in data set [3], 20 nM. The pKa in data set [2] was 4.95.
For `CCN(CC)Cc1cc(Nc2ccnc3cc(Cl)ccc23)ccc1F`, in that order: 59 nM, 40 nM and 4.39.
Take `CCN(CC)Cc1cc(Nc2ccnc3cc(Cl)ccc23)cc(F)c1O`: the IC50 was found to be 42 nM in data set [1] and 37 nM in data set [3]. Further, the pKa in data set [2] turned out to be 3.96.
Consider `CCN(CC)Cc1cc(Nc2ccnc3cc(Cl)ccc23)c(F)c(F)c1O`, for which the IC50 in data set [1] stood at 56 nM; in data set [3] it was 40 nM. Also, the pKa in data set [2] worked out at 3.42.
As for `CCN(CC)Cc1c(O)cc(F)c(Nc2ccnc3cc(Cl)ccc23)c1F`, the IC50 in data set [1] worked out at 41 nM; in data set [3], 34 nM. Also, the pKa in data set [2] was determined as 2.59.
In the case of `CCN(CC)Cc1c(O)c(F)c(F)c(Nc2ccnc3cc(Cl)ccc23)c1F`, the 50% inhibitory concentration (IC50) in data set [1] was 500 nM; in data set [3], 291 nM. In data set [2], this molecule showed a pKa of 2.17.
